According to the RNAGym collection of RNA variant scans (doi:10.1126/science.aae0568):
This sample holds only a part of the variants without activity.

B1: tRNA (parent)
chain: GUUCCGUUGGCGUAAUGGUAACGCGUCUCCCUCCUAAGGAGAAGACUGCGGGUUCGAGUCCCGUACGGAACG

Variants of: B1
Test: yeast fitness relative to wild type (ratio to wild type); higher = fitter; tRNA-Arg(CCU), competitive growth, 37 C, YPD
Outline: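 The tRNA-Arg(CCU) gene variants were made by chemical synthesis with a 3% per-site mutation rate at 69 sites and inserted at the native genomic locus of Saccharomyces cerevisiae. After pooling, the strains were competed in YPD at 37°C for 24 hours in six parallel replicates. Gene amplicons from the start population and each end population were read by 100-nucleotide paired-end sequencing, and Darwinian fitness relative to wild type was taken from genotype frequency changes. Genotypes needed ≥ 100 starting reads, and estimates < 0.5 were set to 0.5.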

Going from GUUCCGUUGGCGUAAUGCUAACGCGUCUCCCUCCUAAGGAGAAGACUGCGGGUUCGAGUCCCGUUCGGAACG to GUUCCGUUGGCGUAAUGAUAACGCGGCUCCCUCCUAAGGAGAAGACUGCCGGUUCGAGUCCACUACGGAACG, the yeast fitness falls from 0.691 to ≤ 0.5.

Compared with GUUCCGUUGGCGUAAUGCUAACGCGUCUCCCUCCUGCGGAGAAGACUGCGGGUUCGAGUCCCGUACGGAACG, GUUCCGUUGGCGUAAUGAUAACGCGUCUCCCACCUAAGGAGAAGACUGCGGGUUCGAGUCCCGUACGGAACG is higher in yeast fitness: ≤ 0.5 for the first, 0.513 for the second.

Going from GUUCCGUUGGCGUAAUGCUAACGCGUCUCCCUCCUUAGGAGAAGACUGCGGGUUCGUGUCCCGUACGGAACG to GUUCCGUUGGCGUAAUGCUUACGCGUCUCCUUCCUAAGGAGAAGACUACGGGUUUGAGUCCCGUACGUAACG, the yeast fitness rises from ≤ 0.5 to 0.586.

Compared with GUUCCGUUGGCGUAAUGCUAGCGCGUCUCCCUCCUAAGGAGAAGACUGCGGGUUCGAGUCCCGUACGGACCG, GUUCCGUUGGCGUAAUGCUAAAGCGUCUCCCUCCUAAGGAGAAGACUGCGGGUUCGAGUCCCGUGCGGAACG is lower in yeast fitness: 0.572 for the first, ≤ 0.5 for the second.

Going from GUUCCGUUGGCGUAAUGCUAGCGCGUCUCCCUCCUAAGGAGAAGACAGCGGGUUCGAGUCCCGUACCGAACG to GUUCCGUUGGCGUAAUGCUAAGGCGUCUCCCUCCUAAGGAGAAGACUGCGGGUUCGAGUCCCGUACGGAACG, the yeast fitness rises from 0.53 to 0.682.

GUUCCGUUGGCGUAAUGCUAACGCGUCUCCCUCCUAAGGCGAAGACUGCGGGUUCGAGUCUCGUACGGAACG and GUUCCGUUGGCGUAAUGCUAGCGCGUCUCCCUCCUAAGGAGAAGACUGCGGGUUCGAGUCCCGUAAGGAACG cannot be ordered by yeast fitness: ≤ 0.5 for the first, ≤ 0.5 for the second.

First: GUUCCGUUGGCGUAAUGACAAGGAGUCUCCCUCCUAAGCAGAAGCCUGCGGGUUCGAGUCCCGUACGGAACG
Second: GUUCCGUUGGCGUAAUGCUAACGCGUCUCCCUCCUAGGGAGAAGACUGCGAGUUCGAGUCUCGUAAGGAACG
The yeast fitness of the first is higher: 0.619 for the first, ≤ 0.5 for the second.

GUUCCGUUGGCGUAAUGCUACCGCGUCUCCCUCCUAAGGAGAAGACUGCGGGUUCGAGUCCCGUACGGUACG and GUUCCGUUGGCGUAAUGAUAACGCGUCACCCUCCUAAGGAGGAGCCUGCGGGUUCGAGUCCCGUACGGAACG cannot be ordered by yeast fitness: ≤ 0.5 for the first, ≤ 0.5 for the second.

Compared with GUUCCGUUGGCGUAAUGAUAACGCGCCUCCCUCCUAAGGCGAAGACUGCGGGUACGAGUCCCGUACGGAACG, GUUCCGUUGGCGUAAUGAUAACGCGGCUCCCUCCUAAGGAGAAGACUGCGGGUUUGAGUGCCGUACGGAACG is higher in yeast fitness: ≤ 0.5 for the first, 0.512 for the second.

First: GUUCCGUUGGCGUAAUGAUAACGCGGCUCCCUCCUAAGGAGAAGACUGCCGGUUCGAGUCCCCUACGGAACG
Second: GUUCCGUUGGCGUAAUGCUAACGCGUCUCCCUCCUUAGGAGAAGACUGCGGGUUCGAGUCCCGUACGGAUCG
The yeast fitness of the first is higher: 0.589 for the first, ≤ 0.5 for the second.

Going from GUUCCGUUGGCGUAAUGAUAACGCGGCUCCCUCCUAAGGGGAAGACUGCGGGUUCGAGGCCAGUACGGAACG to GUUCCGUUGGCGUAAUGCUAGCGCGUCUCCCUCCUAAGGAGAAGACUGCGGGUUCGAGUCCCGUACGGAACG, the yeast fitness rises from ≤ 0.5 to 0.643.

GUUCCGUUGGCGUAAUGCUAACGCGUCUCCCUCCUAAGGAGACGACUGCGGGUUCGAGUCCAGUACGGAACG and GUUCCGUUGGCGUAAUGCUAACGCGUCUCCCUCCUAAGGAGAAGUCUGCCGGUUGGAGUCCCGCACGGAACG cannot be ordered by yeast fitness: ≤ 0.5 for the first, ≤ 0.5 for the second.

Going from GUUCCGUUGGCGUAAUGCUAAGGCGUCUCCCUCCUAAGGAGAAGACUGCGGGUUCGAGUCCCGUACGGCACG to GUUCCGUUGGCGUAAUGCUAACGCGUCUCCCUCCUAAGGAGAAGACUGCGGGUUCGAGUCCCGUACGGAGCG, the yeast fitness rises from ≤ 0.5 to 0.588.

Going from GUUCCGUUGGCGUAAUGCUAACGCGUCUCCCUCCUAAGGAGAAGACUGCGGGUUCGAGUCCCGUACGGAUCG to GUUCCGUUGGCGUAAUGAUAACGCGUCCCCCUCCUAAGGAGAAGACAGCGGGUUCGAGUCCCGUACGGAACG, the yeast fitness falls from 0.737 to ≤ 0.5.

Going from GUUCCGUUGGCGUAAUGAUAACGCGGCUCCCUCCUAAGGAGAAGACUCCGGGUUCGAGUCCCGUGCGGAACG to GUUCCGUUGGCGUAAUGCUAACGCGUCUCCCUCCUAAGGAGAAGACUGCGGGUUCGCGUCCCGUACGGAACG, the yeast fitness rises from ≤ 0.5 to 0.627.

Compared with GUUCCGUUGGCGUAAUGCUAACGCGUCUCCCUCCUAAGGAGAAGACUGCGGGUUCGAGUCCCGUACGGCACG, GUUCCGUUGGCGUAAUGCUAACGCGUCUCCCUCCUAAGGAGACGACUGCGGAUUCGAGUCCCGUACGGAACG is lower in yeast fitness: 0.642 for the first, 0.502 for the second.

GUUCCGUUGGCGUAAUGCUAACGCGUCUCCCUCCUAUGGAGAAGACUCAGGGUUCGAGUCCCGUACGGAACG and GUUCCGUUGGCGUAAUGAAAACGCGUCUCCCUCCUAAGGAGAAGACUGCGGGUUCGAGUCCCAUACGGAACG cannot be ordered by yeast fitness: ≤ 0.5 for the first, ≤ 0.5 for the second.

Going from GUUCCGUUGGCGUAAUGACAAUGCGUCUCCCUCCUAAGGAGAAGACUGCGGGUUCGAGUCCCGUACGGAACG to GUUCCGUUGGCGUAAUGCUAACGCGUCUCCCUCCUAAGGAGAAGACUGCGGGUUCGGGACCUGUACGGAACG, the yeast fitness falls from 0.641 to ≤ 0.5.

GUUCCGUUGGCGUAAUGCUAACGCGUCUCCCUCCUAAGGGGGAGACUGCGGGUUCGACUCCCGUACGGAACG and GUUCCGUUGGCGUAAUGAAAACGCGUCUCCCUCCUAAGGAGAAGACUGCGGGUUCAAGUUGCGUACGGAACG cannot be ordered by yeast fitness: ≤ 0.5 for the first, ≤ 0.5 for the second.
